The results in this text go back to ChEMBL document CHEMBL4627334, “Design, synthesis and biological evaluation of 4-(pyridin-4-yloxy)benzamide derivatives bearing a 5-methylpyridazin-3(2H)-one fragment” (Bioorg Med Chem Lett, 2020).

SMILES strings stand for the structures.

Broadly, the IC50 is the point on the concentration scale where inhibition reaches its midpoint.

Chain of Hepatocyte growth factor receptor (P08581 whole entry): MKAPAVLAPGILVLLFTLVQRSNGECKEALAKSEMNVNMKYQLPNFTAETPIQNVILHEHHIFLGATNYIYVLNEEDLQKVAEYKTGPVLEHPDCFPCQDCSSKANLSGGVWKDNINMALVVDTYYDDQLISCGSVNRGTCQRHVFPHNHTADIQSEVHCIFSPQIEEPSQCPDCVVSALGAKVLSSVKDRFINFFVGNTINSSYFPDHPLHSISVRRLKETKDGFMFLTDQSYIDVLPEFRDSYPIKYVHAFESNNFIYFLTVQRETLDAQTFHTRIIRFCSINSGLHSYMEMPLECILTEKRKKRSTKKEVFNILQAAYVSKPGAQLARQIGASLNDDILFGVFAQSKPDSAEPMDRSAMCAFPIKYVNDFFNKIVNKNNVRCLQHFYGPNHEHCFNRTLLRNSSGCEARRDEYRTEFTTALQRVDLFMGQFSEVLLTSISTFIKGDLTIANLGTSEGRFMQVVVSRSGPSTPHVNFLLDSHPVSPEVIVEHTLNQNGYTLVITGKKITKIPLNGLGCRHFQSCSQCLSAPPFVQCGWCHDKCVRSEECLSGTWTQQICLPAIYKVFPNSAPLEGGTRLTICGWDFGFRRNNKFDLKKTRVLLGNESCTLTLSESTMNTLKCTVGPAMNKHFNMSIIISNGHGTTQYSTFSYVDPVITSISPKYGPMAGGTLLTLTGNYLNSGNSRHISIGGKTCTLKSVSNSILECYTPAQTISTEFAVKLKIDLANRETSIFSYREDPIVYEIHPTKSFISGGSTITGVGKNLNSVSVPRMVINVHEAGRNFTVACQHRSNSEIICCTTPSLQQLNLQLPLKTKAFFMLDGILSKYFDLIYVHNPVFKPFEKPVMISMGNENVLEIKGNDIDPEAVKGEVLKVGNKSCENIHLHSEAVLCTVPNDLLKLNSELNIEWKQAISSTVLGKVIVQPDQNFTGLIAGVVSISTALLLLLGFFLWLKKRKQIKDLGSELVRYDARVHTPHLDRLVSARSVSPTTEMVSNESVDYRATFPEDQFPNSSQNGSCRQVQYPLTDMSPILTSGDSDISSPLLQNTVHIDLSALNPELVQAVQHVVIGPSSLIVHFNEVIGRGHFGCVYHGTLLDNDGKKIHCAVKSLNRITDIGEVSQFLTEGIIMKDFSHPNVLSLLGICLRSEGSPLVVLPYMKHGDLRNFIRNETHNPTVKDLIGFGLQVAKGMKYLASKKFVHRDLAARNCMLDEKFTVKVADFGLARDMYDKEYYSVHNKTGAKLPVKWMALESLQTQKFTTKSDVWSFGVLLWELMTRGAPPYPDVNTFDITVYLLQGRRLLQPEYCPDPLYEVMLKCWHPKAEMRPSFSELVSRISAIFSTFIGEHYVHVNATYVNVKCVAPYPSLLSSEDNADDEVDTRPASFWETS

The first test relates to MCF7. Nature of the test: Antiproliferative activity against human MCF7 cells assessed as reduction in cell viability after 72 hrs by MTT assay. The conditions noted are these: Homo sapiens, MCF7, 72 h; read-out: IC50. It is filed as functional, cell-based. The method in brief: (§1)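 Cells grown in DMEM/1640 with 10% FBS, seeded at about 4×10^3 per well and held 24 h at 37 °C, 5% CO2. Compounds diluted in medium or DMSO were added for 72 h, then MTT ([…]) was added for 3.5 h at 37 °C. Formazan was dissolved in DMSO and read at 492 nm against 630 nm. Triplicate wells, three runs, IC50 calculated.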
Turning to `CCNC(=O)c1cc(Oc2ccc(NC(=O)c3nn(-c4ccc(C)cc4)c(=O)cc3C)cc2)ccn1`, the IC50 was 51.2 µM.
For `CCCNC(=O)c1cc(Oc2ccc(NC(=O)c3nn(-c4ccccc4C)c(=O)cc3C)cc2F)ccn1`, the half-inhibitory concentration (IC50) is 39.6 µM.
Still for that read-out and setting: then `Cc1cc(=O)n(-c2cccc(C(F)(F)F)c2)nc1C(=O)Nc1ccc(Oc2ccnc(C(=O)NCCCN3CCOCC3)c2)cc1`, with 5.21 µM.
Turning to `CCNC(=O)c1cc(Oc2ccc(NC(=O)c3nn(-c4cccc(C(F)(F)F)c4)c(=O)cc3C)cc2)ccn1`, the half-inhibitory concentration (IC50) stood at 40.6 µM.
Consider `CCCNC(=O)c1cc(Oc2ccc(NC(=O)c3nn(-c4cccc(F)c4)c(=O)cc3C)cc2F)ccn1`, for which the half-maximal inhibitory concentration (IC50) is 13.3 µM.
For the molecule `CCNC(=O)c1cc(Oc2ccc(NC(=O)c3nn(-c4ccccc4C)c(=O)cc3C)cc2)ccn1`, the half-inhibitory concentration (IC50) came out at 44.3 µM.
Consider `CCNC(=O)c1cc(Oc2ccc(NC(=O)c3nn(-c4cccc(F)c4)c(=O)cc3C)cc2)ccn1`, for which the half-inhibitory concentration (IC50) amounted to 18.9 µM.

The test is the same for the next values; noted with them: mcf7.
Turning to `Cc1ccc(-n2nc(C(=O)Nc3ccc(Oc4ccnc(C(=O)NCCc5cccs5)c4)cc3)c(C)cc2=O)cc1`, the concentration for half-maximal inhibition (IC50) result is reported as “Not Active”.
As to `CNC(=O)c1cc(Oc2ccc(NC(=O)c3nn(-c4ccccc4)c(=O)cc3C)cc2F)ccn1`, the IC50 result was “Not Active”.
The same measure, in the same setting: under `CCCNC(=O)c1cc(Oc2ccc(NC(=O)c3nn(-c4ccc(Br)cc4F)c(=O)cc3C)cc2F)ccn1` stands “Not Active”; under `Cc1cc(=O)n(-c2ccccc2OC(F)(F)F)nc1C(=O)Nc1ccc(Oc2ccnc(C(=O)NCCc3cccs3)c2)cc1`, “Not Active”.
Consider `Cc1cc(=O)n(-c2cccc(C(F)(F)F)c2)nc1C(=O)Nc1ccc(Oc2ccnc(C(=O)NCCc3cccs3)c2)cc1`, for which the IC50 result was “Not Active”.

For another test, the system named is HeLa. Put plainly: Antiproliferative activity against human HeLa cells assessed as reduction in cell viability after 72 hrs by MTT assay. The note with it: Homo sapiens, HeLa, 72 h; read-out: IC50. It counts as functional, cell-based. The method in brief:
as §1
A general note: Tetrazolium assays rely on reduction of a dye to a coloured formazan, in cell work by metabolically active cells.
With `Cc1ccc(-n2nc(C(=O)Nc3ccc(Oc4ccnc(C(=O)NCCc5cccs5)c4)cc3)c(C)cc2=O)cc1`, the concentration for half-maximal inhibition (IC50) is 660 µM.
With `CCCNC(=O)c1cc(Oc2ccc(NC(=O)c3nn(-c4ccc(Br)cc4F)c(=O)cc3C)cc2F)ccn1`, the IC50 was 53.5 µM.
`Cc1cc(=O)n(-c2ccccc2OC(F)(F)F)nc1C(=O)Nc1ccc(Oc2ccnc(C(=O)NCCc3cccs3)c2)cc1`: the IC50 is 434 µM.
For the molecule `Cc1cc(=O)n(-c2cccc(C(F)(F)F)c2)nc1C(=O)Nc1ccc(Oc2ccnc(C(=O)NCCc3cccs3)c2)cc1`, the IC50 was 885 µM.
Take `CCNC(=O)c1cc(Oc2ccc(NC(=O)c3nn(-c4ccc(C)cc4)c(=O)cc3C)cc2)ccn1`: the IC50 was 10.7 µM.
Consider `CCCNC(=O)c1cc(Oc2ccc(NC(=O)c3nn(-c4ccccc4C)c(=O)cc3C)cc2F)ccn1`, for which the IC50 worked out at 24.6 µM.
In the case of `Cc1cc(=O)n(-c2cccc(C(F)(F)F)c2)nc1C(=O)Nc1ccc(Oc2ccnc(C(=O)NCCCN3CCOCC3)c2)cc1`, the half-maximal inhibitory concentration (IC50) came out at 1.65 µM.
As to `CCNC(=O)c1cc(Oc2ccc(NC(=O)c3nn(-c4cccc(C(F)(F)F)c4)c(=O)cc3C)cc2)ccn1`, the IC50 worked out at 10.7 µM.
As for `CCCNC(=O)c1cc(Oc2ccc(NC(=O)c3nn(-c4cccc(F)c4)c(=O)cc3C)cc2F)ccn1`, the half-inhibitory concentration (IC50) came out at 6.66 µM.
On to `CCNC(=O)c1cc(Oc2ccc(NC(=O)c3nn(-c4ccccc4C)c(=O)cc3C)cc2)ccn1`, for which the half-maximal inhibitory concentration (IC50) turned out to be 27.3 µM.
Take `CCNC(=O)c1cc(Oc2ccc(NC(=O)c3nn(-c4cccc(F)c4)c(=O)cc3C)cc2)ccn1`: the 50% inhibitory concentration (IC50) came out at 6.87 µM.

The same test, now with this note: hela.
In the case of `CNC(=O)c1cc(Oc2ccc(NC(=O)c3nn(-c4ccccc4)c(=O)cc3C)cc2F)ccn1`, the half-maximal inhibitory concentration (IC50) entry was “Not Active”.

The next test has as its target Hepatocyte growth factor receptor (Homo sapiens, UniProt P08581). Nature of the test: Inhibition of cMET (unknown origin) using FAM-labeled peptide as substrate pre-incubated for 5 to 10 mins followed by substrate addition and measured after 30 to 60 mins by mobility shift assay.
Details: not given; call rule not given here
For `Cc1cc(=O)n(-c2cccc(C(F)(F)F)c2)nc1C(=O)Nc1ccc(Oc2ccnc(C(=O)NCCCN3CCOCC3)c2)cc1`, the half-inhibitory concentration (IC50) was above 10 µM.

For another test, the system named is A549. Nature of the test: Antiproliferative activity against human A549 cells assessed as reduction in cell viability after 72 hrs by MTT assay. It is filed as functional, cell-based. The conditions noted are these: A549, 72 h. The method in brief:
as §1
Regarding `Cc1ccc(-n2nc(C(=O)Nc3ccc(Oc4ccnc(C(=O)NCCc5cccs5)c4)cc3)c(C)cc2=O)cc1`, the IC50 amounted to 965 µM.
As to `CNC(=O)c1cc(Oc2ccc(NC(=O)c3nn(-c4ccccc4)c(=O)cc3C)cc2F)ccn1`, the IC50 is 40.8 µM.
Turning to `CCCNC(=O)c1cc(Oc2ccc(NC(=O)c3nn(-c4ccc(Br)cc4F)c(=O)cc3C)cc2F)ccn1`, the IC50 was found to be 235 µM.
Same read-out and setting: under `Cc1cc(=O)n(-c2ccccc2OC(F)(F)F)nc1C(=O)Nc1ccc(Oc2ccnc(C(=O)NCCc3cccs3)c2)cc1` stands 876 µM; under `Cc1cc(=O)n(-c2cccc(C(F)(F)F)c2)nc1C(=O)Nc1ccc(Oc2ccnc(C(=O)NCCc3cccs3)c2)cc1`, 722 µM; under `CCNC(=O)c1cc(Oc2ccc(NC(=O)c3nn(-c4ccc(C)cc4)c(=O)cc3C)cc2)ccn1`, 11.6 µM.
For `CCCNC(=O)c1cc(Oc2ccc(NC(=O)c3nn(-c4ccccc4C)c(=O)cc3C)cc2F)ccn1`, the half-inhibitory concentration (IC50) worked out at 25.7 µM.
Take `Cc1cc(=O)n(-c2cccc(C(F)(F)F)c2)nc1C(=O)Nc1ccc(Oc2ccnc(C(=O)NCCCN3CCOCC3)c2)cc1`: the 50% inhibitory concentration (IC50) amounted to 2.5 µM.
Take `CCNC(=O)c1cc(Oc2ccc(NC(=O)c3nn(-c4cccc(C(F)(F)F)c4)c(=O)cc3C)cc2)ccn1`: the half-maximal inhibitory concentration (IC50) amounted to 10 µM.
Take `CCCNC(=O)c1cc(Oc2ccc(NC(=O)c3nn(-c4cccc(F)c4)c(=O)cc3C)cc2F)ccn1`: the IC50 came out at 7.02 µM.
With `CCNC(=O)c1cc(Oc2ccc(NC(=O)c3nn(-c4ccccc4C)c(=O)cc3C)cc2)ccn1`, the IC50 came to 34.8 µM.
On the same count and under the same terms, under `CCNC(=O)c1cc(Oc2ccc(NC(=O)c3nn(-c4cccc(F)c4)c(=O)cc3C)cc2)ccn1` stands 7.41 µM.
